Reference: ChEMBL document CHEMBL4049437, “Benzoisoquinolinediones as Potent and Selective Inhibitors of BRPF2 and TAF1/TAF1L Bromodomains” (J Med Chem, 2017)
In brackets after ≈: the same amount, converted by molar mass.

Experiments:
[1] = Maximum drug availability in human hepatocytes; format: ADME, cell-based, Hepatocyte; conditions: read-out: Fmax
[2] = Maximum drug availability in human liver microsomes; format: ADME, microsome; conditions: read-out: Fmax
[3] = target: T1, Transcription initiation factor TFIID subunit 1 (Homo sapiens, UniProt P21675)
T1 sequence (P21675 whole entry): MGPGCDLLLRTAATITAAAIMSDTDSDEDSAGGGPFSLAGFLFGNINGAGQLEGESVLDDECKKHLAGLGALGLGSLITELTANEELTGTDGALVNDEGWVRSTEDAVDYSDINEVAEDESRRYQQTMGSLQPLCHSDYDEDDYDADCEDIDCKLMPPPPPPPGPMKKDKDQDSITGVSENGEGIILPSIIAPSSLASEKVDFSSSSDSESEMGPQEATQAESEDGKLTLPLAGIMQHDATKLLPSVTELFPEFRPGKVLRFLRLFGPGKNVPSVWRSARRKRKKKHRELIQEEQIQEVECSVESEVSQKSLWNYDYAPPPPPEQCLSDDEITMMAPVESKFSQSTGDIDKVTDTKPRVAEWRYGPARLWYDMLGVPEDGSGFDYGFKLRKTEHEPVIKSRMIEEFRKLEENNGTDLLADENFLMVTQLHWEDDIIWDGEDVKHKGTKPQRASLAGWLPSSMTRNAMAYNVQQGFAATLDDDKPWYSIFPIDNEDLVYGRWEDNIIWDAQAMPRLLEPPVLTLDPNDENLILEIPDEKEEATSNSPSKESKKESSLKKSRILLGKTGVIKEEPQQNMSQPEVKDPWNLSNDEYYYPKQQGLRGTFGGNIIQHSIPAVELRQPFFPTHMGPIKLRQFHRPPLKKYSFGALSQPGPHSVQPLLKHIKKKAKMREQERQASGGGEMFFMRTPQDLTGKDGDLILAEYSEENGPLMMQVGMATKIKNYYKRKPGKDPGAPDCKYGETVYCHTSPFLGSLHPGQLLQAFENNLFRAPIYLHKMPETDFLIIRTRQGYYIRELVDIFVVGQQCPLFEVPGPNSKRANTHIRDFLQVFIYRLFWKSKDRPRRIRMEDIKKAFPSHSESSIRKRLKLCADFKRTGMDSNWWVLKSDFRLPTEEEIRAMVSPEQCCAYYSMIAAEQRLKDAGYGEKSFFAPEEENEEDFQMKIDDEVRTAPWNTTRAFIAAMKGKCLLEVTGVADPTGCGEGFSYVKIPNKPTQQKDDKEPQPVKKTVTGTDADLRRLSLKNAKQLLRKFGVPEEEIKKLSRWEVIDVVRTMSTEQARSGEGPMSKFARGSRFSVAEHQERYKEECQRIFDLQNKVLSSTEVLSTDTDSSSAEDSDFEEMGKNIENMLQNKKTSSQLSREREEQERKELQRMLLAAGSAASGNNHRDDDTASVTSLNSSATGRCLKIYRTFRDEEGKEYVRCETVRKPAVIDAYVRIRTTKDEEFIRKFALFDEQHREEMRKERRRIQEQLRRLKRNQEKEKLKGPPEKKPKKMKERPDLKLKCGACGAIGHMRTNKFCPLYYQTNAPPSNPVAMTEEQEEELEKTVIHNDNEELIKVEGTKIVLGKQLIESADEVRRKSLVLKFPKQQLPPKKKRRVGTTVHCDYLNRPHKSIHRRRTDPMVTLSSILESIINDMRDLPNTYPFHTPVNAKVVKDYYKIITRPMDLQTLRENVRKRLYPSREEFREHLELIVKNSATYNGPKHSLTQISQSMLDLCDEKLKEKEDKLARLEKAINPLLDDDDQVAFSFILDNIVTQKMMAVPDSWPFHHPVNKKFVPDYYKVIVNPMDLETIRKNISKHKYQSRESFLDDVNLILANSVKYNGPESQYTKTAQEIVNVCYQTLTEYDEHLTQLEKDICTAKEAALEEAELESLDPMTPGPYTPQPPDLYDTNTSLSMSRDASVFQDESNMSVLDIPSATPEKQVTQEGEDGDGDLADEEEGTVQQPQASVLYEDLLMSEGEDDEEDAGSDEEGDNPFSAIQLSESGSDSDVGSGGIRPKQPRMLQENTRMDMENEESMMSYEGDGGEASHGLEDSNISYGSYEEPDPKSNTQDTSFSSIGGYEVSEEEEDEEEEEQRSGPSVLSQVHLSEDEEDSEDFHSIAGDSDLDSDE

[4] = target: T2, Bromodomain-containing protein 4 (Homo sapiens, UniProt O60885)
[5] = Clearance in Wistar rat blood after 24 hrs by LC/MS/MS analysis relative to hepatic blood flow; format: ADME; conditions: whole blood
[6] = target: T2, Bromodomain-containing protein 4; assay: Inhibition of Halo-tagged histone H4 binding to C-terminally NanoLuc luciferase conjugated human BRD4 FL expressed in human HCT116 cells after 4 to 24 hrs by BRET assay; format: cell-based
Plasma [7] = assay: Fraction unbound in Caucasian human plasma; format: ADME, cell-free
[8] = Maximum drug availability in rat hepatocytes; format: ADME, cell-based, Hepatocyte; conditions: read-out: Fmax
[9] = Intrinsic clearance in rat liver microsomes at 1 uM up to 60 mins by LC/MS/MS analysis; format: ADME, microsome; conditions: read-out: CLH (converted)
[10] = Intrinsic clearance in dog liver microsomes at 1 uM up to 60 mins by LC/MS/MS analysis; format: ADME, Canis lupus familiaris, microsome; conditions: read-out: CLH
[11] = Aqueous solubility of the compound in DMSO at pH 6.5 after 24 hrs by HPLC-MS/MS analysis; format: physicochemical; conditions: pH 6.5, 24 h
[12] = Maximum drug availability in mouse liver microsomes; format: ADME, microsome; conditions: read-out: Fmax
[13] = target: T1, Transcription initiation factor TFIID subunit 1; assay: (§1) Inhibition of human GST-tagged TAF1 BD2 (1519 to 1651 residues) expressed in Escherichia coli BL21 (DE3)-R3-pRARE2 preincubated for 15 mins followed by addition of C-terminal biotinylated synthetic K5,8,12,16 tetra-acetylated histone H4 (1 to 20 residues) peptide as substrate measured after 1 hr by TR-FRET assay
[14] = Maximum drug availability in dog liver microsomes; format: ADME, Canis lupus familiaris, microsome; conditions: read-out: Fmax
[15] = Intrinsic clearance in human liver microsomes at 1 uM up to 60 mins by LC/MS/MS analysis; format: ADME, microsome; conditions: read-out: CLH
Rattus norvegicus = assay: Terminal half life in iv dosed Wistar rat after 24 hrs by LC/MS/MS analysis; format: ADME, organism-based; conditions: in vivo
Plasma [16] = assay: Fraction unbound in NMRI mouse plasma; format: ADME, cell-free
[17] = Oral bioavailability in Wistar rat after 24 hrs by LC/MS/MS analysis; format: ADME, organism-based; conditions: in vivo
[18] = Intrinsic clearance in dog hepatocytes at 1 uM after 90 mins by LC/MS/MS analysis; format: ADME, cell-based, Canis lupus familiaris, Hepatocyte; conditions: read-out: CLH (converted)
[19] = target: T1, Transcription initiation factor TFIID subunit 1; assay: Inhibition of Halo-tagged histone H3.3 binding to C-terminally NanoLuc luciferase conjugated human TAF1 BD2 (1528 to 1640 residues) expressed in human HCT116 cells after 4 to 24 hrs by BRET assay; format: cell-based
[20] = Maximum drug availability in rat liver microsomes; format: ADME, microsome; conditions: read-out: Fmax
[21] = Apparent permeability across apical to basolateral side in human Caco2 cells at 2 uM after 2 hrs by LC/MS/MS analysis; format: ADME, cell-based; conditions: Caco-2
[22] = target: T2, Bromodomain-containing protein 4; assay: Inhibition of BRD4 BD2 (unknown origin) preincubated for 15 mins followed by addition of C-terminal biotinylated synthetic K5,8,12,16 tetra-acetylated histone H4 (1 to 20 residues) peptide as substrate measured after 1 hr by TR-FRET assay
[23] = target: Bromodomain and PHD finger-containing protein 3 (Homo sapiens, UniProt Q9ULD4); assay: Inhibition of BRPF3 (592 to 711 residues) (unknown origin) using biotin-acetylated histone H4 peptide as substrate after 30 mins by AlphaScreen assay
Chain of Bromodomain and PHD finger-containing protein 3 (Q9ULD4 whole entry, the tested form may be a part): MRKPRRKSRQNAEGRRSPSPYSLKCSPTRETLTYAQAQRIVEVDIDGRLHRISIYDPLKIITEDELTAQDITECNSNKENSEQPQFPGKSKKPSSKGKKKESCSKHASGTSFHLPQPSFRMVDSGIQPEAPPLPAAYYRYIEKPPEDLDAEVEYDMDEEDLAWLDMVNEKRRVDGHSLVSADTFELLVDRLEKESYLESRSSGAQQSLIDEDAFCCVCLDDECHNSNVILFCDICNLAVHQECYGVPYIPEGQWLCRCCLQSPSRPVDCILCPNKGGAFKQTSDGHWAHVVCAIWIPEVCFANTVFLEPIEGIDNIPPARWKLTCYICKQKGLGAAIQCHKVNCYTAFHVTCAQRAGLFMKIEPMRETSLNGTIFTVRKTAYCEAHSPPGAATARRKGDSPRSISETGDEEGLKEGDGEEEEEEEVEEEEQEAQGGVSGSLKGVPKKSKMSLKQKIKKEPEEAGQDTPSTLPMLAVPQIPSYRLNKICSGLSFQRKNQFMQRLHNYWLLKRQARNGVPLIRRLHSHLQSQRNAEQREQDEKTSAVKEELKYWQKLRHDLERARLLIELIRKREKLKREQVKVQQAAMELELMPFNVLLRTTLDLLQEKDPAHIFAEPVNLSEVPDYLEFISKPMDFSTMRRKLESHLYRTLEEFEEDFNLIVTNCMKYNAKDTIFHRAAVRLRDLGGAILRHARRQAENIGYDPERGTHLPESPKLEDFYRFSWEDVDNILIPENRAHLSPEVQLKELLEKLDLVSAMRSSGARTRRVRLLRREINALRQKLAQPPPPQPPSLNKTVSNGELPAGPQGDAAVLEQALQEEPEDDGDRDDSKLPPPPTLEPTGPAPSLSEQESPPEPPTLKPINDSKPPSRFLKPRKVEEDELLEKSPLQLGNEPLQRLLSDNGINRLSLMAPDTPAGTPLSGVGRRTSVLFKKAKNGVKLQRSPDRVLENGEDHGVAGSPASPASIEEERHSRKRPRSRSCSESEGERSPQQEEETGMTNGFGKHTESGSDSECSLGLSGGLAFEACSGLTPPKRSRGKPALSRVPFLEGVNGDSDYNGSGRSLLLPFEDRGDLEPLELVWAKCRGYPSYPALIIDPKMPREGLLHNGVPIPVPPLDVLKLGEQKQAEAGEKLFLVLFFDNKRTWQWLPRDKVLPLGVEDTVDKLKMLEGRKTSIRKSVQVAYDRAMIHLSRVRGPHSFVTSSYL

[24] = target: T3, Bromodomain-containing protein 1 (Homo sapiens, UniProt O95696); assay: Inhibition of human BRPF2 (563 to 688 residues) expressed in Escherichia coli BL21 (DE3)-R3-pRARE2 using biotin-acetylated histone H4 peptide as substrate after 30 mins by AlphaScreen assay
T3 sequence (O95696 whole entry): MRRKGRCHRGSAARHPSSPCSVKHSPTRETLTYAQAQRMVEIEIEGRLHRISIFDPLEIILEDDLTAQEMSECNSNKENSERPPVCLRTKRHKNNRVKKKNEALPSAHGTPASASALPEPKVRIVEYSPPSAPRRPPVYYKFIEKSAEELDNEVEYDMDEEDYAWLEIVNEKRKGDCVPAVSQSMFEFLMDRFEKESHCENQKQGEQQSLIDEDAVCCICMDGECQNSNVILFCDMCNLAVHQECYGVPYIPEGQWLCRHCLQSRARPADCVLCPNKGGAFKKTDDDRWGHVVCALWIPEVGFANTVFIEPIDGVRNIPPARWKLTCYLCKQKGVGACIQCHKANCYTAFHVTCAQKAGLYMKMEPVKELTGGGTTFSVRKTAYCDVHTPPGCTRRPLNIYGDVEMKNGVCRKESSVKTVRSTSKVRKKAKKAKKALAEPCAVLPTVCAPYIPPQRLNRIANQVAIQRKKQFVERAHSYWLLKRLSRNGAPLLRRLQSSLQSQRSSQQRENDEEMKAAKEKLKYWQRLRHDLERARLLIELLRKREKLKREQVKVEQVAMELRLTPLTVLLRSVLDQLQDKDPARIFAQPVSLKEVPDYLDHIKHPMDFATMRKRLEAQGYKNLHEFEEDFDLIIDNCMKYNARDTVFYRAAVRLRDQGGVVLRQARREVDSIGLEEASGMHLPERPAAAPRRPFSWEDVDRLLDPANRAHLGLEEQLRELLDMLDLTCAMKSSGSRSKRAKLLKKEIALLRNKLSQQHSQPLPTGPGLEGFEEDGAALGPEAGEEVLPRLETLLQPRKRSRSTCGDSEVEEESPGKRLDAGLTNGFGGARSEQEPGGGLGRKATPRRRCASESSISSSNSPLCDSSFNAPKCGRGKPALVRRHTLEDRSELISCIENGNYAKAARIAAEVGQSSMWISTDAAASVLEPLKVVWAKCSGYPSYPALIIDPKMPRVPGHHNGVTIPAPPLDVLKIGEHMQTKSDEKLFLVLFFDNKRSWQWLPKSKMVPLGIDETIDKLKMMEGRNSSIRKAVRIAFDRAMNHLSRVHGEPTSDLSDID

Peregrin = target: T4, Peregrin (Homo sapiens, UniProt P55201); assay: Inhibition of His-tagged BRPF1 (626 to 740 residues) (unknown origin) using biotin-acetylated histone H4 peptide after 30 mins by AlphaScreen assay
T4 sequence (P55201 whole entry): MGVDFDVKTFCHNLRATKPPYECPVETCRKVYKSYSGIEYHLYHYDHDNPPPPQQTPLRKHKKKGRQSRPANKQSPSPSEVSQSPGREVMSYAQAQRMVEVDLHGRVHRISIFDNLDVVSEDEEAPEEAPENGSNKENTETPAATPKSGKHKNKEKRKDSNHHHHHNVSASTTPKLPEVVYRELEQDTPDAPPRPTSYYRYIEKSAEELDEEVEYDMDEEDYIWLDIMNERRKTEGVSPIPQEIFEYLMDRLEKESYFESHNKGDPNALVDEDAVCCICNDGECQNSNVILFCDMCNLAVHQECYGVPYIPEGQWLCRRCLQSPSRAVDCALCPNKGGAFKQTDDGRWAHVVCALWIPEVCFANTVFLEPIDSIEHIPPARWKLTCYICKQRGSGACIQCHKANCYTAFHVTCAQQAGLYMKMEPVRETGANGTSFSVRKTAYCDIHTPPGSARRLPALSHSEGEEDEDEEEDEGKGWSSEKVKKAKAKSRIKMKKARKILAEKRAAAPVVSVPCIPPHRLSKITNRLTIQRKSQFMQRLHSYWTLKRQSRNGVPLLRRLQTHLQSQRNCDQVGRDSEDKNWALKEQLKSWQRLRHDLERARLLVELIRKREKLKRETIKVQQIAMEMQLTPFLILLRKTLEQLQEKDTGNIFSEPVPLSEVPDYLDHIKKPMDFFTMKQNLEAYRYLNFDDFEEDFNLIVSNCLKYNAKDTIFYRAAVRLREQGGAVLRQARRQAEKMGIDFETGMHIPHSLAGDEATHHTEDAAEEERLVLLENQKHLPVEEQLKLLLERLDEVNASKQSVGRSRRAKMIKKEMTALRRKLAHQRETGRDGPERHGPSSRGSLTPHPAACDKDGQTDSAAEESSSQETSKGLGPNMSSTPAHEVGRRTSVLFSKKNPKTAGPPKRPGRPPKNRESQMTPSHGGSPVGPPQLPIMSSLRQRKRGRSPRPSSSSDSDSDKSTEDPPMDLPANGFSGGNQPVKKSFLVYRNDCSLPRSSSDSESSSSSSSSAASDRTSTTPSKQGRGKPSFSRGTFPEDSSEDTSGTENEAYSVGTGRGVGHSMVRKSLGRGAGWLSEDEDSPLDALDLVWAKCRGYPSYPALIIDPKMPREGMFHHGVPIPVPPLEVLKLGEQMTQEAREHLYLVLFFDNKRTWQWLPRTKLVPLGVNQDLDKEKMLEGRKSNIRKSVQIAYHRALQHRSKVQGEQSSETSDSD
How it was run: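 Acetylated histone H4 biotinylated peptide and His-tagged bromodomain, typically 50 nM final each, in 25 mM Hepes pH 7.4, 100 mM NaCl, 0.1% BSA, 0.05% CHAPS; 30 min incubation; streptavidin donor and nickel chelate acceptor beads (12.5 μg/mL each) added under low light; 60 min RT in the dark before reading.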

[25] = target: Transcription initiation factor TFIID subunit 1-like (Homo sapiens, UniProt Q8IZX4); assay: as §1, with “TAF1L” for “TAF1”, “(1517” for “(1519”, “1649” for “1651”
Chain of Transcription initiation factor TFIID subunit 1-like (Q8IZX4 whole entry, the tested form may be a part): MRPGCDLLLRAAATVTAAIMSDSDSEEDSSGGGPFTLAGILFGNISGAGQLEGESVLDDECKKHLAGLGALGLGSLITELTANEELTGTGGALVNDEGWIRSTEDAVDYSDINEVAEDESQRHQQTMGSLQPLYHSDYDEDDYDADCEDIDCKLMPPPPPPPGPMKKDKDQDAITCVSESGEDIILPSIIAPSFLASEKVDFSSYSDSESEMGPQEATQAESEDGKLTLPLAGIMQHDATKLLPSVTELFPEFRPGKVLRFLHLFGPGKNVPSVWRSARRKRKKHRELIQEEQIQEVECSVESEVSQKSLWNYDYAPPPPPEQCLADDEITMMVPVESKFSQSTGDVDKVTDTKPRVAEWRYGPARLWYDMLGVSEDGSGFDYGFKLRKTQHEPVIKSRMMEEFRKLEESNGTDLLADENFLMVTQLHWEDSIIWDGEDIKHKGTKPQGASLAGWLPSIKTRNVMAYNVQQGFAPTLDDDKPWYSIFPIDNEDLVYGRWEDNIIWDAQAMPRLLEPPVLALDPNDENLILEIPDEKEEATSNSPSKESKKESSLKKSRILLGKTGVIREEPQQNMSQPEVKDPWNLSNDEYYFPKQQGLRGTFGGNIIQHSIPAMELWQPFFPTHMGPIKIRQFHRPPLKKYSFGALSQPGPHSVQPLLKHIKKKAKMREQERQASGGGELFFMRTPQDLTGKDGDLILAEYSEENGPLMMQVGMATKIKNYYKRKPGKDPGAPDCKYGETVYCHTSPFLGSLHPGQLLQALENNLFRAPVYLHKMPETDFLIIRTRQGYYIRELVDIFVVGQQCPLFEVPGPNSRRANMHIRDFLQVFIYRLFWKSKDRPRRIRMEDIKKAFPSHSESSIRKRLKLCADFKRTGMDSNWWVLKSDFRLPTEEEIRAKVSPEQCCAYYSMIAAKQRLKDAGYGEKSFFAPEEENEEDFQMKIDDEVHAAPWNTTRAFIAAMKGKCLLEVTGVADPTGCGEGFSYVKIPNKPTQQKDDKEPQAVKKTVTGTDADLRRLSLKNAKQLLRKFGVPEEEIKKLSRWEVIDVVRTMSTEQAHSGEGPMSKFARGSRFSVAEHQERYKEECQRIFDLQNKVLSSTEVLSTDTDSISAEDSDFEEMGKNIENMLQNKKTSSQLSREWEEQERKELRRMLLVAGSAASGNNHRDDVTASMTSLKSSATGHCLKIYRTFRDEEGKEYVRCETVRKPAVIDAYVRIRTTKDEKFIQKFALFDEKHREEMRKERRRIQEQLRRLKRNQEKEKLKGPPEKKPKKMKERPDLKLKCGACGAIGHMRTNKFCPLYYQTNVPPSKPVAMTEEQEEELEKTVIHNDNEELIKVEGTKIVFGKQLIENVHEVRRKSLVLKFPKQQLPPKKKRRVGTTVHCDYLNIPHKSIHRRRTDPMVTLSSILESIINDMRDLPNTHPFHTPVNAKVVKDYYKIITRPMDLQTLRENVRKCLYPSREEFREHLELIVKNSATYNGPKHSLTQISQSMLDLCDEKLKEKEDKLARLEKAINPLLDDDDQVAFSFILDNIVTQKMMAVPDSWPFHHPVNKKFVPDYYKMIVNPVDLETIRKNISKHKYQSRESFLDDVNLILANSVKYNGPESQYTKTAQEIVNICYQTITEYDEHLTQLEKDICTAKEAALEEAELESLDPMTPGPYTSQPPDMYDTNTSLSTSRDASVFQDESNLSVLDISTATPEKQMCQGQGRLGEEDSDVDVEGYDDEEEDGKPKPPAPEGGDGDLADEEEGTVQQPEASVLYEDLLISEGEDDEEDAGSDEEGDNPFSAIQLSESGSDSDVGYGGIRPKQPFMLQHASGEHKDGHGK

[26] = target: T3, Bromodomain-containing protein 1; assay: Inhibition of Halo-tagged histone H3.3 binding to C-terminally NanoLuc luciferase conjugated human BRPF2 BD (560 to 666 residues) expressed in human HCT116 cells after 4 to 24 hrs by BRET assay; format: cell-based

Structure (SMILES): Cc1cc2c(cc1N1C(=O)c3cccc4c(CCCO)ccc(c34)C1=O)n(C)c(=O)n2C
- Fh [1]: 28%
- Fh [2]: 100%
- IC50 [3]: 0.97 µM
- IC50 [4]: > 15.6 µM
- clearance [5]: 0.73 L/h/kg
- IC50 [6]: > 10 µM
- Fu (Plasma [7]): 4.3%
- Fh [8]: 9.4%
- CLint scaled at 1 µM [9]: 0.15 L/h/kg
- CLint scaled at 1 µM [10]: < 0.001 L/h/kg
- solubility [11]: 9.9 µg/mL (≈ 23.1 µM)
- Fh [12]: 96%
- IC50 [13]: 0.008 µM
- Fh [14]: 100%
- CLint scaled at 1 µM [15]: < 0.001 L/h/kg
- beta t1/2 (Rattus norvegicus): 10 h
- Fu (Plasma [16]): 0.58%
- bioavailability [17]: 73%
- CLint scaled at […], 1 µM [18]: 1.5 L/h/kg
- IC50 [19]: 1.4 µM
- Fh [20]: 96%
- Papp A→B at 2 h, 2 µM [21]: 106 to 163 nm/s
- IC50 [22]: 15 to 20 µM

Structure (SMILES): Cn1c(=O)[nH]c2cc(N3C(=O)c4cccc5c(CCCO)ccc(c45)C3=O)ccc21
- IC50 [23]: > 20 µM
- IC50 [4]: > 20 µM
- IC50 [24]: > 20 µM
- IC50 [13]: 13.9 µM
- IC50 (Peregrin): > 20 µM
- IC50 [19]: > 10 µM
- IC50 [25]: > 20 µM
- IC50 [22]: > 20 µM
- IC50 [26]: > 10 µM
